Only some compounds are listed: those with a hit (about 6.4% of all), similar ones and a draw of the others.
Ecoli tolC – growth inhibitors of E. coli tolC mutant, primary screen, strain BW25113 ΔtolC::kan, 384-well. OD615. AID 573, 2007. hit rate 2.2% among 65,000. growth inhibition, % at 10 µM (by protocol);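 active = growth inhibition at or above a cutoff equal to the mean over every tested compound plus 3 SD, cut at about 60% in these data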;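 note: growth measured after 20 h incubation at 37 °C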
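Material: E. coli BW25113 ΔtolC::kan, tolC deletion mutant strain. Measure: percent growth inhibition. Schedule: 37 °C, 20 h exposure. Doses: single-point testing at 10 µM. Signal: A615 absorbance measurement. Buffer or medium: kanamycin-containing LB broth (50 µg/mL).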
HUVEC prolif 384 – inhibitors of HUVEC proliferation, primary screen, cell-based, 384-well. viability, % at 10 µM (by protocol). hit rate 1.1% among 86,000. CellTiter-Glo luminescence, 72 h; hits give low values. AID 648, 2007;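 active = viability at or below 30%; inactive = viability above 30%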
Ecoli WT expand – growth inhibitors of wild-type E. coli, primary screen, strain BW25113, expanded library, OD600; AID 710, 2007; hit rate 0.15% among 98,000; OD600 absorbance; growth inhibition, % at 100 µM;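 active = growth inhibition above about 50% at one test dose, limit read from the data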;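 note: growth measured after 20 h incubation at 37 °C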
Jurkat viability – cytotoxicity toward Jurkat T cells, primary screen, cytotoxicity control, cell-based, Jurkat E6.1, 60K MLSMR library; Jurkat E6.1 viability, ATP luminescence, 48 h; inhibition, % at 4 µM; hit rate 1.2% among 56,000;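 active = inhibition above the mean inhibition of all tested compounds plus 3 SD, cut at about 28% in these data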
H69AR growth 86K – proliferation blockers of H69AR lung cancer cells, primary screen, cell-based, human, 86K library | H69AR lung tumor viability, ATP luminescence, 72 h; hits give low values | AID 598, 2007 | viability, % at 10 µM | hit rate 6% among 85,000;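 active = viability at or below 40%; inactive = viability above 40%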;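 note: multidrug resistant small cell line overexpressing MRP-1 efflux transporter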
Fibroblast inh – antiproliferative effect on LL 47 fibroblasts – human, LL 47 cells, CellTiter-Glo luminescence, primary screen | LL 47 human lung fibroblast viability, ATP luminescence; hits give low values | viability, % at 10 µM | hit rate 1.1% among 85,000;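 active = viability at or below 50% in the single dose screen; inactive = viability above 50%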;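 note: compound exposure lasted 72 h before the ATP readout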
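Test system: LL 47 human lung fibroblasts; Quantity: 1,150 cells/well; Buffer or medium: IMEM plus 15% FBS; Dosing: tenfold compound dosing solution, DMSO at 0.1%; Timing: overnight cell rest, 72 h compound treatment at 37 °C; Detection: ATP-based CellTiter-Glo luminescent readout; Read-out basis: viability percentage against median untreated-cell control; Controls: cell-only wells, no compound.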
Numbers stand for hits; . = inactive; / = not tested or not shown.

SMILES	Ecoli tolC	HUVEC prolif 384	Ecoli WT expand	Jurkat viability	H69AR growth 86K	Fibroblast inh
Cc1cc(C)c(C)c(S(=O)(=O)N2CCN(Cc3nc4ccccc4[nH]3)CC2)c1C	/	.	.	/	.	.
N#Cc1cn(Cc2ccccc2)c2ccccc12	71.4	.	.	.	.	.
Cc1ccc(OCCCC(=O)Nc2ccc(Br)cc2)cc1	/	/	.	/	/	/
O=C(CCCCCn1c(SCc2ccncc2)nc2ccccc2c1=O)NCc1ccco1	.	.	.	.	.	.
CC(C)(C)C1CCc2c(sc(NC(=O)c3ccco3)c2C(N)=O)C1 (stereo not drawn)	/	.	/	/	39	.
Cc1cccc(N2CCN(c3cccc(C)c3)C2c2cccnc2)c1	.	.	.	94	.	.
Cc1csc(Sc2ccc([N+](=O)[O-])cc2C(=O)OCC(=O)NC2CCCC(C)C2C)n1 (stereo not drawn)	/	.	.	/	8.4	.
CCOc1ccc(C(=O)/C=C/c2cn(CN3CCN(C)CC3)c3ccccc23)cc1	/	.	.	/	.	.
N#Cc1nc(-c2ccc(OCc3ccccc3)cc2)oc1N1CCC(C(N)=O)CC1	.	28.6	.	.	37.0	.
Cc1cccc(S(=O)(=O)NCCC(=O)OC(C)C(=O)NC(=O)NC2CCCCC2)c1 (stereo not drawn)	.	.	.	.	.	.
O=c1c2c3nc4ccccc4nc3n(-c3ccc4c(c3)OCCO4)c2ncn1C1CCCC1	.	.	/	.	21	13
Cc1ccc(C(C)C)c(OCc2nnc(SCC(=O)Nc3ncc(C)s3)n2C)c1	.	.	.	.	9.8	.
CC1(C)Cc2c(c(N3CCOCC3)nc3snc(N)c23)CO1	.	.	.	/	.	3.5
O=c1[nH]c2cc3c(cc2cc1C(c1nnnn1Cc1ccccc1)N1CCCc2ccccc21)OCO3 (stereo not drawn)	.	.	.	.	21	.
COCC(=O)n1nc(-c2ccc(Cl)cc2)nc1NCc1ccc(F)cc1	/	.	.	/	33	.
CC(=O)c1c(C)[nH]c(C(=O)NCc2ccccc2Cl)c1C	.	.	.	.	.	.
CCn1cc(CNC(=O)CCSc2nc(-c3ccco3)cc(C(F)(F)F)n2)cn1	/	.	.	/	32	.
Cc1cc(NCCN2CCOCC2)n2nc(C)c(-c3ccccc3)c2n1	.	.	.	.	27.3	.
COc1ccc(Cc2ccc(OC)c(N)c2)cc1N	/	.	.	/	29.5	.
CCN(CC)c1ccc(NC(=O)c2c(OC)cccc2OC)c(C)c1	.	.	.	.	.	.
NC1=NC(c2cn(-c3ccccc3)nc2-c2cccs2)n2c(nc3ccccc32)N1 (stereo not drawn)	100	.	.	.	.	.
COc1ccc(-c2nsc3c(N4CCCC4)ncnc23)cc1	.	.	.	.	.	.
O=C1C=C(Nc2ccc(O)cc2)CC(c2ccco2)C1 (stereo not drawn)	/	.	/	/	26	.
CCN(CC)c1ccc(C(=O)Nc2cccc(F)c2)cc1	62	.	.	.	25	.
O=C(CC(SCc1ccco1)c1ccc(O)cc1)c1cccs1 (stereo not drawn)	.	.	.	.	13	.
SMILES	Ecoli tolC	HUVEC prolif 384	Ecoli WT expand	Jurkat viability	H69AR growth 86K	Fibroblast inh
Cc1sc2ncn(CC(=O)NCc3ccccn3)c(=O)c2c1S(=O)(=O)N1CCOCC1	.	.	.	/	.	.
Cc1cc2c(cc1C)CSC(c1ccccc1O)SC2	/	.	.	/	.	.
Cc1cc(=O)[nH]c(SCC(=O)Nc2ccccc2C#N)c1C#N	/	/	.	/	/	/
CC1CCCc2sc3nc(N4CCN(CCO)CC4)n4ncnc4c3c21 (stereo not drawn)	.	.	.	.	14.7	.
Cc1ccc(-c2csc3nnc(SCC(=O)Nc4cccc(C)n4)n23)cc1	.	.	.	.	.	.
CCOC(=O)c1sc2nc(CC(=O)OC)nc(NCc3ccco3)c2c1C	.	.	.	/	.	.
CCN(C1CCCCC1)S(=O)(=O)c1ccc(S(=O)(=O)NCc2ccncc2)cc1	.	.	.	69	.	.
Cc1c(C(=O)Nc2ccc(F)cc2)oc2ccc(S(=O)(=O)N3CC(C)CC(C)C3)cc12 (stereo not drawn)	/	.	.	/	12	.
O=C(OCn1ncc(Br)c(Br)c1=O)c1ccc(F)cc1	/	2.3	.	/	1.8	1.9
CCOC(=O)c1oc2ccc(Br)cc2c1NC(=O)CN1CCN(C)CC1	.	.	.	.	.	.

From PubChem BioAssay
